Reference: ChEMBL document CHEMBL1154571, “A cytotoxic sesquiterpene caffeate from the liverwort Bazzanianovae-zelandiae” (2000)
In brackets after ≈: the same amount, converted by molar mass.

What was measured:
Assay type in all cases: functional
CCRF-CEM = experiment: Cytotoxicity against human CCRF-CEM cells
P388 [1] = experiment: Cytotoxicity against mouse P388 cells after 72 hrs by MTT assay
Summary of the method: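 P-388D1 murine leukemia cells (ATCC CCL 46) were incubated 72 h with a two-fold dilution series of sample. Growth was read by MTT tetrazolium staining absorbance. The concentration giving 50% of solvent-control growth was determined. Values are means of replicates. Mitomycin C at 0.06 μg/mL served as positive control.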

[2] = Cytotoxicity against human NCI60 cells
NCI-H522 = experiment: Cytotoxicity against human NCI-H522 cells
P388 [3] = experiment: Cytotoxicity against mouse P388 cells at 0.06 ug/mL after 72 hrs by MTT assay; conditions: P388, 72 h, read-out: GI
Summary of the method: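 Mitomycin C positive control at 0.06 μg/mL on P-388D1 murine leukemia cells (ATCC CCL 46), 72 h incubation. Growth was read by MTT tetrazolium absorbance and expressed as percent inhibition relative to a solvent control.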

[4] = Mus musculus, P388, 72 h, read-out: GI50

SMILES | GI50 (P388 [1]; [4]) | also measured
C[C@@H]1CC[C@@]2(C)[C@H](C)/C(=C\COC(=O)/C=C/c3ccc(O)c(O)c3)CC[C@@]12C [NAVICULYL CAFFEATE] | 0.8 µg/mL (≈ 2.08 µM) | GI50 (CCRF-CEM): 0.4 µg/mL (≈ 1.04 µM); GI50 (P388 [1]): 1.1 µg/mL (≈ 2.86 µM); GI50 [2]: 2.5 µg/mL (≈ 6.5 µM); GI50 (NCI-H522): 0.5 µg/mL (≈ 1.3 µM)
CO[C@@]12[C@H](COC(N)=O)C3=C(C(=O)C(C)=C(N)C3=O)N1C[C@@H]1N[C@@H]12 [MITOMYCIN] | – | inhibition of growth at 0.06 µg/mL (P388 [3]): 43%
C=C1CCC2CC1C(C)(C)CC(OC(=O)/C=C/c1ccc(O)c(O)c1)/C=C\2C (stereo unspecified) [BAZZANENEYL CAFFEATE] | 0.9 µg/mL (≈ 2.35 µM) | –
CC(C)=CCOC(=O)/C=C/c1ccc(O)c(O)c1 [PRENYL CAFFEATE] | 6.9 µg/mL (≈ 27.8 µM) | –
C[C@@H]1CC[C@@]2(C)[C@H](C)/C(=C/CO)CC[C@@]12C [NAVICULOL] | > 25 µg/mL | –
O=C(/C=C/c1ccc(O)c(O)c1)O[C@H](C(=O)O)[C@H](OC(=O)/C=C/c1ccc(O)c(O)c1)C(=O)O [CHICORIC ACID] | > 25 µg/mL | –
O=C(O)/C=C/c1ccc(O)c(O)c1 [CAFFEIC ACID] | > 25 µg/mL | –
